Experimental data from ChEMBL document CHEMBL1152806, “Discovery of a potent, selective, and orally efficacious pyrimidinooxazinyl bicyclooctaneacetic acid diacylglycerol acyltransferase-1 inhibitor” (J Med Chem, 2009).
Values after ≈ are worked out from the molar mass of the structure shown.

What was measured:
[1] = Volume of distribution at steady state in dog at 1 to 3 mg/kg; format: ADME, organism-based, Canis lupus familiaris; design: dose 1-3 mg/kg; details: in vivo, read-out: Vdss
[2] = Apparent permeability from apical to basolateral side in MDCK cells at 10 uM; format: ADME, cell-based, Canis lupus familiaris; details: dog, read-out: permeability
In short: (§1)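 Cultured MDCK cells incubated with compound at 10 µM; apparent permeability (Papp, ×10^-6 cm/s) measured in both apical-to-basolateral and basolateral-to-apical directions.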

[3] = Bioavailability in rat at 1 to 3 mg/kg; format: ADME, organism-based; details: in vivo
Plasma [4] = test: Fraction unbound in rat plasma by LC-UVMS; format: ADME, cell-free
In short: (§2)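 Equilibrium dialysis in plasma of the relevant species at 37 °C; free and bound drug quantified by LC-UVMS; reported as % free.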

[5] = Aqueous solubility at pH 7.4; format: physicochemical; details: buffer
Plasma [6] = test: Fraction unbound in human plasma by LC-UVMS; format: ADME, cell-free; in short: as §2
[7] = Metabolic stability in dog assessed as urinary excretion of acyl glucuronide form after 2 hrs; format: ADME, Canis lupus familiaris, Urine
In short: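 Parent-related material excreted as acyl glucuronide measured in a 2 h urine sample collected after dosing in dog.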

[8] = Metabolic stability in marmosets alamethicin-activated microsomes assessed as conversion to acyl glucuronide form after 1 hr; format: ADME, Microsome; details: callitrichinae sp.
[9] = Plasma clearance in dog at 1 to 3 mg/kg; format: ADME, organism-based, Canis lupus familiaris; design: dose 1-3 mg/kg
Hepatocyte = test: Metabolic stability in human hepatocytes assessed as conversion to acyl glucuronide form after 2 hrs; format: ADME, cell-based
[10] = Bioavailability in marmosets at 1 to 3 mg/kg; format: ADME, organism-based; details: callitrichinae sp., in vivo
[11] = Metabolic stability in human alamethicin-activated microsomes assessed as conversion to acyl glucuronide form after 1 hr; format: ADME, Microsome
[12] = Half life in dog at 1 to 3 mg/kg, po; format: ADME, organism-based, Canis lupus familiaris; design: dose 1-3 mg/kg, route oral; details: in vivo
[13] = Volume of distribution at steady state in marmosets at 1 to 3 mg/kg; format: ADME, organism-based; design: dose 1-3 mg/kg; details: callitrichinae sp., in vivo; read-out: Vdss
[14] = Lipophilicity, log D of the compound; format: physicochemical; details: octanol/water
[15] = Half life in marmosets at 1 to 3 mg/kg, iv; format: ADME, organism-based; design: dose 1-3 mg/kg, route intravenous; details: callitrichinae sp., in vivo
[16] = Half life in dog at 1 to 3 mg/kg, iv; format: ADME, organism-based, Canis lupus familiaris; design: dose 1-3 mg/kg, route intravenous; details: in vivo
[17] = biological target: T1, Diacylglycerol O-acyltransferase 2 (Homo sapiens) (UniProt Q96PD7); test: Inhibition of human DGAT2 at 10 uM by liquid scintillography
T1 sequence (whole entry): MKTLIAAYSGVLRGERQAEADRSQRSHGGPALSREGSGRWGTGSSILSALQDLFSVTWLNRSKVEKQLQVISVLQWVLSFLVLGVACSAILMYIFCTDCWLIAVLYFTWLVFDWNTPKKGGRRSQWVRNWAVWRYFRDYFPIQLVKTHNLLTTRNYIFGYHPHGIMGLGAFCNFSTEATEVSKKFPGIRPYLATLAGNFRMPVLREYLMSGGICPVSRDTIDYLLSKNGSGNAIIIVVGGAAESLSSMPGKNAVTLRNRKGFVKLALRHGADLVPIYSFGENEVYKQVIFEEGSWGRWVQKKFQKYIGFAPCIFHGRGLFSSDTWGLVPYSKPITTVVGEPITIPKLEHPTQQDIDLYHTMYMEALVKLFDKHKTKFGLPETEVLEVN

[18] = Volume of distribution at steady state in rat at 1 to 3 mg/kg; format: ADME, organism-based; design: dose 1-3 mg/kg; details: in vivo, read-out: Vdss
[19] = Apparent permeability from basolateral to apical side in MDCK cells at 10 uM; format: ADME, cell-based, Canis lupus familiaris; details: dog, read-out: permeability; in short: as §1
Rattus norvegicus [20] = test: Reduction of plasma triacylglycerol excursion in 14 hrs fasted Han-Wistar rat at 1 mg/kg, po treated 2 hrs before bolus corn oil administration measured 1.5 hrs post corn oil challenge by oral lipid tolerance test relative to control; format: functional; design: scale not given: the % may be the effect or the level left
In short: (§3)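 Male Han-Wistar rats (~230 g) on chow diet were fasted 14 h and given compound by oral gavage, suspended in HPMC/Tween. A corn oil bolus (5 mL/kg) followed 2 h later. After 1.5 h, blood was drawn from the abdominal vena cava and plasma TAG measured colorimetrically (GPO-PAP). Result is % reduction versus vehicle-treated controls; n = 6.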

CYP1A2 = biological target: T2, CYP1A2 (Homo sapiens, UniProt P05177); test: Inhibition of CYP1A2 at 30 uM; format: ADME
T2 sequence (P05177 whole entry): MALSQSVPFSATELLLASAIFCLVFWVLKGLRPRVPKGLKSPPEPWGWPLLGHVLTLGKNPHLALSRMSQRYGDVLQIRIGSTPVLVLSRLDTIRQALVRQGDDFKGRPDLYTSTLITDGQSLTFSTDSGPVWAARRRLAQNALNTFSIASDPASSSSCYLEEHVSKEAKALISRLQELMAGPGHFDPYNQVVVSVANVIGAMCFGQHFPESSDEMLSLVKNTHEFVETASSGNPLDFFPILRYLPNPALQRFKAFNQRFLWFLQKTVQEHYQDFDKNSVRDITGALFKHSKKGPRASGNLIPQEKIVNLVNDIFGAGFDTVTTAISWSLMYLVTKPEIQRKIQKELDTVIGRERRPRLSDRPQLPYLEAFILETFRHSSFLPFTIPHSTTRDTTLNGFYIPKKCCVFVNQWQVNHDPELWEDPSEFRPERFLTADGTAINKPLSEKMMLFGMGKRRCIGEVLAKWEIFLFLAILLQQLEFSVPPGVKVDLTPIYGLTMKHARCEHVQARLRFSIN

Rattus norvegicus [21] = test: Reduction of plasma triacylglycerol excursion in 14 hrs fasted Han-Wistar rat at 0.3 mg/kg, po treated 2 hrs before bolus corn oil administration measured 1.5 hrs post corn oil challenge by oral lipid tolerance test relative to control; format: functional; design: scale not given: the % may be the effect or the level left; in short: as §3
[22] = Half life in rat at 1 to 3 mg/kg, iv; format: ADME, organism-based; design: dose 1-3 mg/kg, route intravenous; details: in vivo
[23] = Half life in rat at 1 to 3 mg/kg, po; format: ADME, organism-based; design: dose 1-3 mg/kg, route oral; details: in vivo
Rattus norvegicus [24] = test: Reduction of plasma triacylglycerol excursion in 14 hrs fasted Han-Wistar rat at 0.1 mg/kg, po treated 2 hrs before bolus corn oil administration measured 1.5 hrs post corn oil challenge by oral lipid tolerance test relative to control; format: functional; design: scale not given: the % may be the effect or the level left; in short: as §3
[25] = Metabolic stability in dog alamethicin-activated microsomes assessed as conversion to acyl glucuronide form after 1 hr; format: ADME, Canis lupus familiaris, Microsome
[26] = Half life in marmosets at 1 to 3 mg/kg, po; format: ADME, organism-based; design: dose 1-3 mg/kg, route oral; details: callitrichinae sp., in vivo

CC1(C)Oc2ncnc(N)c2N=C1c1ccc(C23CCC(CC(=O)O)(CC2)CC3)cc1
Vd [1]: 1 L/kg
Papp A→B at 10 µM [2]: 18 ×10⁻⁶ cm/s
bioavailability [3]: 72%
Fu (Plasma [4]): 0.91%
solubility [5]: 12 µM (≈ 5.05 µg/mL)
Fu (Plasma [6]): 1%
Stability [7]: 82%
Stability [8]: 15%
clearance [9]: 3.3 mL/min/kg
Stability (Hepatocyte): 17%
bioavailability [10]: 61%
Stability [11]: 25%
half-life [12]: 594 min
Vd [13]: 0.88 L/kg
logD [14]: 1.9
half-life [15]: 780 min
half-life [16]: 516 min
inhibition [17]: 0%
Vd [18]: 0.7 L/kg
Papp B→A at 10 µM [19]: 26 ×10⁻⁶ cm/s
Activity (Rattus norvegicus [20]): 72%
inhibition at 30 µM (CYP1A2): < 25%
Activity (Rattus norvegicus [21]): 57%
half-life [22]: 420 min
half-life [23]: 324 min
Activity (Rattus norvegicus [24]): 38%
Stability [25]: 76%
half-life [26]: 570 min
